In ChEMBL document CHEMBL3286357, “Design, synthesis and pharmacological evaluation of novel substituted quinoline-2-carboxamide derivatives as human dihydroorotate dehydrogenase (hDHODH) inhibitors and anticancer agents” (Eur J Med Chem, 2014):

Legend:
[1] = Antiproliferative activity against human Hep3B cells at 0.14 ug/ml for 24 hrs by MTT assay; format: functional, Hep 3B2
Method in brief: (§1)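 HEP-3B or A-375 cells were grown in DMEM with 10% FBS, 5% HBSS, penicillin, streptomycin and amphotericin B at 37 C and 5% CO2. Cells were seeded at 2 × 10^4 per well and preincubated for 24 h. They were then exposed to ten 1:3 serial dilutions from a top concentration of 100, made from 2% DMSO stocks. MTT was added for 3 h, formazan was dissolved in DMSO, and A550 was read. Wells were run in triplicate across three independent experiments. IC50 came from dose-response curves.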

A-375 [2] = test: Antiproliferative activity against human A375 cells at 1.23 ug/ml for 24 hrs by MTT assay; format: functional; conditions: A-375, 24 h; method in brief: as §1
A-375 [3] = test: Antiproliferative activity against human A375 cells at 0.41 ug/ml for 24 hrs by MTT assay; format: functional; conditions: A-375, 24 h; method in brief: as §1
A-375 [4] = test: Antiproliferative activity against human A375 cells at 11.11 ug/ml for 24 hrs by MTT assay; format: functional; conditions: A-375, 24 h; method in brief: as §1
A-375 [5] = test: Antiproliferative activity against human A375 cells at 100 ug/ml for 24 hrs by MTT assay; format: functional; conditions: A-375, 24 h; method in brief: as §1
A-375 [6] = test: Antiproliferative activity against human A375 cells at 3.7 ug/ml for 24 hrs by MTT assay; format: functional; conditions: A-375, 24 h; method in brief: as §1
A-375 [7] = test: Antiproliferative activity against human A375 cells at 0.05 ug/ml for 24 hrs by MTT assay; format: functional; conditions: A-375, 24 h; method in brief: as §1
[8] = Antiproliferative activity against human Hep3B cells at 1.23 ug/ml for 24 hrs by MTT assay; format: functional, Hep 3B2; method in brief: as §1
[9] = Antiproliferative activity against human Hep3B cells at 0.41 ug/ml for 24 hrs by MTT assay; format: functional, Hep 3B2; method in brief: as §1
[10] = Antiproliferative activity against human Hep3B cells at 0.05 ug/ml for 24 hrs by MTT assay; format: functional, Hep 3B2; method in brief: as §1
[11] = Antiproliferative activity against human Hep3B cells at 100 ug/ml for 24 hrs by MTT assay; format: functional, Hep 3B2; method in brief: as §1
[12] = Antiproliferative activity against human Hep3B cells at 0.02 ug/ml for 24 hrs by MTT assay; format: functional, Hep 3B2; method in brief: as §1
A-375 [13] = test: Antiproliferative activity against human A375 cells at 0.02 ug/ml for 24 hrs by MTT assay; format: functional; conditions: A-375, 24 h; method in brief: as §1
[14] = Antiproliferative activity against human Hep3B cells at 3.7 ug/ml for 24 hrs by MTT assay; format: functional, Hep 3B2; method in brief: as §1
[15] = Antiproliferative activity against human Hep3B cells at 11.11 ug/ml for 24 hrs by MTT assay; format: functional, Hep 3B2; method in brief: as §1
A-375 [16] = test: Antiproliferative activity against human A375 cells at 33.33 ug/ml for 24 hrs by MTT assay; format: functional; conditions: A-375, 24 h; method in brief: as §1
[17] = Antiproliferative activity against human Hep3B cells at 0.01 ug/ml for 24 hrs by MTT assay; format: functional, Hep 3B2; method in brief: as §1
[18] = Retention time of compound by HPLC analysis; format: physicochemical
A-375 [19] = test: Antiproliferative activity against human A375 cells at 0.14 ug/ml for 24 hrs by MTT assay; format: functional; conditions: A-375, 24 h; method in brief: as §1
[20] = Antiproliferative activity against human Hep3B cells at 33.33 ug/ml for 24 hrs by MTT assay; format: functional, Hep 3B2; method in brief: as §1
A-375 (human melanoma) = test: Antiproliferative activity against human A375 cells for 24 hrs by MTT assay; conditions: A-375, 24 h
A-375 [21] = test: Antiproliferative activity against human A375 cells at 0.01 ug/ml for 24 hrs by MTT assay; format: functional; conditions: A-375, 24 h; method in brief: as §1
HEP-3B (human hepatoma) = test: Antiproliferative activity against human Hep3B cells for 24 hrs by MTT assay

Row | Structure (SMILES) | IC50 (A-375 (human melanoma)) | inhibition at 0.14 µg/mL [1] | inhibition at 1.23 µg/mL (A-375 [2]) | inhibition at 0.41 µg/mL (A-375 [3]) | inhibition at 11.11 µg/mL (A-375 [4]) | inhibition at 100 µg/mL (A-375 [5]) | inhibition at 3.7 µg/mL (A-375 [6]) | inhibition at 0.05 µg/mL (A-375 [7]) | inhibition at 1.23 µg/mL [8] | inhibition at 0.41 µg/mL [9] | inhibition at 0.05 µg/mL [10] | inhibition at 100 µg/mL [11] | inhibition at 0.02 µg/mL [12] | inhibition at 0.02 µg/mL (A-375 [13]) | inhibition at 3.7 µg/mL [14] | inhibition at 11.11 µg/mL [15] | inhibition at 33.33 µg/mL (A-375 [16]) | inhibition at 0.01 µg/mL [17] | inhibition at 0.14 µg/mL (A-375 [19]) | inhibition at 33.33 µg/mL [20] | other results
1 | Cc1c(C(=O)Nc2c(F)cc(-c3cccc(F)c3)cc2F)nc2ccc(OC(F)(F)F)cc2c1O | 85.5 µM | 2.01% | 1.57% | 1.02% | 11.3% | 25.6% | 2.06% | -0.13% | 17.2% | 5.62% | 1.05% | 80.3% | 0.67% | -0.35% | 26.4% | 37.9% | 12.3% | 0.32% | 0.06% | 41.2% | Retention_time [18]: 6.3 min; inhibition at 0.01 µg/mL (A-375 [21]): -0.68%; IC50 (HEP-3B (human hepatoma)): 38.3 µM
2 | Cc1c(C(=O)Nc2ccc(-c3ccccc3)cc2)nc2ccccc2c1C(=O)O | 83.5 µM | 0.03% | 7.65% | 2.38% | 20.3% | 50.3% | 16.3% | 0.87% | 1.25% | 0.98% | -0.12% | 44.4% | -0.35% | 0.12% | 2.31% | 3.25% | 25.6% | -0.68% | 1.56% | 11.2% | Retention_time [18]: 6.8 min; inhibition at 0.01 µg/mL (A-375 [21]): -0.35%; IC50 (HEP-3B (human hepatoma)): > 100 µM
3 | Cc1c(-c2ccc(-c3ccccc3F)cc2)nc2ccc(F)cc2c1C(=O)O [BREQUINAR SODIUM] | 10.2 µM | 4.52% | 26.3% | 18.4% | 46.6% | 74.6% | 33.2% | 2.65% | 21.4% | 15.3% | 2.05% | 68.3% | 0.65% | 1.02% | 34.2% | 46% | 59.7% | 0.23% | 3.48% | 52.3% | inhibition at 0.01 µg/mL (A-375 [21]): 0.18%; IC50 (HEP-3B (human hepatoma)): 8.1 µM

More lines, main results first:

Row | IC50 (A-375 (human melanoma)) | Structure (SMILES) | inhibition at 0.14 µg/mL [1] | inhibition at 1.23 µg/mL (A-375 [2]) | inhibition at 0.41 µg/mL (A-375 [3]) | inhibition at 11.11 µg/mL (A-375 [4]) | inhibition at 100 µg/mL (A-375 [5]) | inhibition at 3.7 µg/mL (A-375 [6]) | inhibition at 0.05 µg/mL (A-375 [7]) | inhibition at 1.23 µg/mL [8] | inhibition at 0.41 µg/mL [9] | inhibition at 0.05 µg/mL [10] | inhibition at 100 µg/mL [11] | inhibition at 0.02 µg/mL [12] | inhibition at 0.02 µg/mL (A-375 [13]) | inhibition at 3.7 µg/mL [14] | inhibition at 11.11 µg/mL [15] | inhibition at 33.33 µg/mL (A-375 [16]) | inhibition at 0.01 µg/mL [17] | inhibition at 0.14 µg/mL (A-375 [19]) | inhibition at 33.33 µg/mL [20] | other results
4 | > 100 µM | Cc1c(C(=O)Nc2c(F)cc(-c3cccc(F)c3)cc2F)nc2ccc(F)cc2c1O | 2.65% | 2.34% | 0.86% | 16.2% | 51.3% | 7.85% | 0.05% | 15.3% | 4.85% | 1.25% | 75.2% | 0.35% | -0.13% | 22.3% | 31.3% | 28.8% | -0.12% | 0% | 41.2% | Retention_time [18]: 6.9 min; inhibition at 0.01 µg/mL (A-375 [21]): -0.35%; IC50 (HEP-3B (human hepatoma)): 65.2 µM
5 | 37.2 µM | Cc1c(C(=O)Nc2ccc(-c3ccccc3)cc2)nc2ccccc2c1O | 3.02% | 4.56% | 2.65% | 26.5% | 52.3% | 17.2% | 1.05% | 14.2% | 9.34% | 1.68% | 84.2% | 1.05% | 0.06% | 21.5% | 38.3% | 34.3% | 0.23% | 1.98% | 46.2% | Retention_time [18]: 6.9 min; inhibition at 0.01 µg/mL (A-375 [21]): -0.11%; IC50 (HEP-3B (human hepatoma)): 75.5 µM
6 | 16.9 µM | CCc1ccc2nc(C(=O)Nc3c(F)cc(-c4cccc(F)c4)cc3F)c(C)c(C(=O)O)c2c1 | 0.68% | 17.7% | 6.12% | 38.9% | 71.3% | 26.7% | 0.95% | 4.52% | 1.68% | 0% | 64.3% | -0.05% | -0.12% | 15.2% | 27.2% | 47.1% | -0.25% | 2.45% | 36.2% | Retention_time [18]: 6.8 min; inhibition at 0.01 µg/mL (A-375 [21]): -0.45%; IC50 (HEP-3B (human hepatoma)): 57.8 µM
7 | 13.2 µM | COc1cccc2c1C(=O)c1c(O)c3c(c(O)c1C2=O)C[C@@](O)(C(=O)CO)C[C@@H]3O[C@H]1C[C@H](N)[C@H](O)[C@H](C)O1 [DOXORUBICIN] | 3.35% | -10.3% | -12.5% | 50.6% | 88.4% | 11.6% | -27.6% | 18.4% | 11.4% | 1.56% | 76.3% | 0.95% | 30.2% | 24.2% | 30.1% | 69.9% | 0.25% | -18.5% | 32.3% | inhibition at 0.01 µg/mL (A-375 [21]): -35.6%; IC50 (HEP-3B (human hepatoma)): 6.35 µM
